pEC50, pIC50: −log10 of the molar value. Activity calls are given as the source filed them. No cut-off for these calls is given here.
Key:
Hepacivirus hominis [1] = test: Inhibition of HCV NS3/4A helicase at 100 uM by FRET assay
Outline: (§1)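 His-tagged NS3/4A (0.9 µg) preincubated with compound on ice for 15 min. Fluorescence (ex 485/em 518 nm) followed continuously and end-point minus start normalized to DMSO. Screened at 100 µM final.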

[2] = Inhibition of ATPase activity of HCV NS3/4A helicase by autoradiography; design: species or system Hepacivirus hominis
Outline: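 ATP hydrolysis measured in 20 mM HEPES-KOH pH 7.0, 1.5 mM MgCl2, 2 mM DTT and 0.1 µg/mL poly-U, with [α-32P]ATP spanning 0.067-20 µM ATP. Reaction started by adding His-tagged NS3/4A (0.45 µg) and stopped with EDTA after 5 min. Products separated by PEI-cellulose TLC in 0.375 M K2PO4 pH 3.5 and quantified by autoradiography.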

[3] = Inhibition of HCV NS3/4A helicase by FRET assay; design: species or system Hepacivirus hominis; outline: as §1
Hepacivirus hominis [4] = test: Inhibition of HCV NS3/4A helicase assessed as blockade of dsRNA binding to enzyme by gel mobility shift assay
Outline: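 Gel mobility shift. NS3/4A (0.45 µg) preincubated with 100 µM compound in helicase buffer without ATP for 5 min at 37 °C. Then 0.66 pmol isotope-labeled partial dsRNA added for 15 min more. Complexes resolved on 4% polyacrylamide containing 5% glycerol and visualized by autoradiography.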

Hepacivirus hominis [5] = test: Inhibition of HCV NS3/4A helicase assessed as blockade of ssRNA formation form dsRNA at 100 uM by PAGE
Hepatitis C virus [6] = test: Antiviral activity against HCV1b infected in human Ava5/Huh7 cells by replicon-cell assay; format: functional, organism-based, Hepacivirus hominis; conditions: genotype 1b
[7] = Cytotoxicity against human HuH7 cells; format: cell-based, Huh-7
[8] = Ratio of CC50 for human HuH7 cells to EC50 for HCV1b; design: species or system Huh-7
Hepatitis C virus [9] = test: Antiviral activity against HCV1b infected in human Ava5/Huh7 cells assessed as decrease in viral RNA level at 5 to 10 uM after 2 days by RT-PCR relative to control; format: functional, Hepacivirus hominis, genotype 1b; design: scale not given: the % may be the effect or the level left
Outline: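 Ava.5/Huh-7 replicon cells (genotype 1b) seeded and grown 24 h in G-418-free DMEM, then exposed to 5, 10 or 20 µM compound for 24 or 48 h. Total RNA extracted and 1 µg reverse-transcribed with random decamers. SYBR Green real-time PCR run 40 cycles. HCV signal normalized to GAPDH and expressed relative to untreated replicon cells set at 1.0. Triplicate, averaged.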

[10] = Cytotoxicity against human Ava5/Huh7 cells assessed as reduction in cell growth at 5 uM after 5 days in absence of polypeptide synthesis blocker G418; format: cell-based; design: scale not given: the % may be the effect or the level left; conditions: ava5/huh7, 120 h
[11] = Cytotoxicity against human Ava5/Huh7 cells assessed as reduction in cell growth at 5 uM after 5 days in presence of polypeptide synthesis blocker G418; format: cell-based; design: scale not given: the % may be the effect or the level left; conditions: ava5/huh7, 120 h

Row | SMILES | inhibition (Hepacivirus hominis [1]) [%] | pIC50 [2] | pIC50 [3] | Activity (Hepacivirus hominis [4]) | Activity (Hepacivirus hominis [5]) | pEC50 (Hepatitis C virus [6]) | CC50 [7] [µM] | other results
1 | COc1ccc(-c2cc(-c3ccc(N(C)C)cc3)nc(NS(=O)(=O)c3ccc(N)cc3)n2)cc1 | 46 |  |  |  |  |  |  | 
2 | CC(C)(c1ccc(O)cc1)c1ccc(C(C)(c2ccc(O)cc2)c2ccc(O)cc2)cc1 |  | 4.59 | 4.86 | Dose-dependent effect | Active | 5.08 | 12.7 | Ratio CC50/EC50 [8]: 1.51
3 | Cc1cc([C@@](O)(c2ccc(Nc3ccccc3)cc2)c2ccc(Nc3ccc(S(=O)(=O)[O-])cc3)cc2)ccc1N.[Na+] |  | < 4.00 | 4.90 | Dose-dependent effect | inactive | 6.16 | 0.96 | Ratio CC50/EC50 [8]: 1.39
4 | Nc1ccc(C(c2ccc(N)cc2)c2ccc(N)cc2)cc1 | 30 |  |  |  |  |  |  | 
5 | CC(C)(c1ccc(O)cc1)c1ccc(C(C)(C)c2ccc(O)cc2)cc1 |  |  | 4.22 |  |  |  |  | 
6 | O=C(O)c1cc(Nc2ccc(C(Cl)(c3ccccc3)c3ccc(Nc4ccc(Cl)c(C(=O)O)c4)cc3)cc2)ccc1Cl |  | 4.60 | 4.53 | Dose-dependent effect | Active | < 4.30 | > 50 | 
7 | CC(c1ccc(O)cc1)(c1ccc(O)cc1)c1ccc(O)cc1 | 39 |  |  |  |  |  |  | 
8 | O=S(=O)(O)c1ccc(N=C2C=CC(=C(c3ccc(Nc4cccc(S(=O)(=O)O)c4)cc3)c3ccc(Nc4cccc(S(=O)(=O)O)c4)cc3)C=C2)cc1 |  | 4.62 | 4.40 | Dose-dependent effect | Active | < 4.30 | > 50 | 
9 | CC(C)(c1ccc(C(C)(c2ccc(O)c(Br)c2)c2ccc(O)c(Br)c2)cc1)c1ccc(O)c(Br)c1 |  |  | 5.00 |  |  | 5.57 | 10.5 | Ratio CC50/EC50 [8]: 3.86; Activity (Hepatitis C virus [9]): 40%; Activity [10]: 20%; Activity [11]: 50%
10 | COc1ccc(C(C)(C)c2ccc(C(C)(c3ccc(OC)cc3)c3ccc(OC)cc3)cc2)cc1 | 15 |  |  |  |  |  |  | 
11 | CC(c1ccccc1)(c1ccc(O)cc1)c1ccc(O)cc1 | 43 |  |  |  |  |  |  | 
12 | CC(c1ccccc1)(c1ccc(Oc2ccc([N+](=O)[O-])cc2)cc1)c1ccc(Oc2ccc([N+](=O)[O-])cc2)cc1 | 0 |  |  |  |  |  |  | 

From ChEMBL document CHEMBL1138524, “Structure-based discovery of triphenylmethane derivatives as inhibitors of hepatitis C virus helicase” (J Med Chem, 2009)
